Source: paper PMC8349541 (OncoTargets and therapy, 2021)

Legend:
[1] = system: GBM8401 glioma cells; assay: Cell cycle analysis; assay type: cell-based, human; settings: GBM8401, 48 h, low-dose
Outline: (§1)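 Treated 48 h, then fixed in 70% ethanol at 4°C and held overnight at −20°C. Washed twice in cold PBS containing 1% FBS, then stained with PI solution containing Tween 20 and RNase A for 30 min at 37°C in the dark. DNA content read by flow cytometry. Mean ± s.d., n = 3, against control by t test or one-way ANOVA.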

[2] = system: NHA (normal human astrocyte); assay: MTS cell viability assay, NHA; assay type: cell-based
[3] = system: LN229 glioma cells; assay: BrdU proliferation assay, LN229; assay type: cell-based, human; settings: for effect on cell proliferation: LN229, 48 h, single dose
[4] = system: LN229 glioma cells; assay: Wound healing migration assay, LN229; assay type: cell-based, human; settings: LN229, 16 h wound healing, dosage under IC50
Outline: (§2)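 Cells plated at 1×10^5 per well in 12-well plates at 37°C, 5% CO2. At 90% confluence the medium was removed and the monolayer scratched with a 200 μL pipette tip, then washed three times. Wound imaged at 0 and 16 h, and migration calculated from the change in wound area, with 0 h DMSO-control area set to 100%.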

[5] = system: SVG p12 normal brain cell line; assay: MTS cell viability assay, SVG p12; assay type: cell-based, human
[6] = system: LN229 glioma cells; assay: Colony formation assay, LN229; assay type: cell-based, human; settings: LN229, cultured 2 weeks
Outline: (§3)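 Cells seeded at 3000 per well in 6-well plates and grown 2 weeks, with test compound added on day 3. Colonies fixed in methanol and stained with 0.5% crystal violet. Image analysis counted colonies larger than 0.1 mm in diameter. Mean ± s.d., n = 3.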

[7] = system: GBM8401 glioma cells; assay: Colony formation assay, GBM8401; assay type: cell-based, human; settings: GBM8401, cultured 2 weeks
Outline: as §3

[8] = system: LN229 glioma cells; assay: Cell cycle analysis; assay type: cell-based, human; settings: LN229, 48 h, low-dose
Outline: as §1

[9] = system: GBM8401 glioma cells; assay: Wound healing migration assay, GBM8401; assay type: cell-based, human; settings: GBM8401, 16 h wound healing, dosage under IC50
Outline: as §2

[10] = system: GBM8401 glioma cells; assay: BrdU proliferation assay, GBM8401; assay type: cell-based, human; settings: GBM8401, 48 h; for effect on cell proliferation: single dose
[11] = system: LN229 glioma cells; assay: MTS cell viability assay, LN229; assay type: cell-based, human
Outline: (§4)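 Cells in DMEM with 10% FBS and penicillin/streptomycin at 37°C under 5% CO2, seeded in 96-well plates (LN229 3000, GBM8401 2000 cells per well). Exposed to test compound for 24 h, then incubated 2 h with MTS reagent added to the medium. Absorbance read at 490 nm, and IC50 determined from the viability data.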

[12] = system: GBM8401 glioma cells; assay: MTS cell viability assay, GBM8401; assay type: cell-based, human
Outline: as §4

[13] = SVG p12, MTS assay, 24 h treatment
[14] = Homo sapiens, Glioma cell, 24 h

IC50 ([11]; Homo sapiens, LN-229, 24 h) [µM] | IC50 [12, 14] [µM] | Compound | IC50 ([2]; NHA, MTS assay, 24 h treatment) [µM] | effect on cell proliferation [3] | effect on migration [4] | IC50 [5, 13] [µM] | effect on colony formation [6] | effect on colony formation [7] | effect on migration [9] | effect on cell proliferation [10] | other results
26.8 | 32.4 | O=C(/C=C/c1ccc(O)cc1)CC(=O)/C=C/c1ccc(O)cc1 [Bisdemethoxycurcumin] | 31.9 | significantly increased the cell proliferation | had no effect on the migration | 29.2 | dose dependently increased colony formation | dose dependently increased colony formation | had no effect on the migration | significantly increased the cell proliferation | effect on S phase [1]: increased S phase not significantly; dose effect on cell proliferation (BrdU M1) ([3]; LN229 (printed LN299), 48 h): dose-dependently increased M1; IC50 ([5]; Homo sapiens, SVGp12, 24 h, SVG p12, MTS assay, 24 h treatment): 30 µM; effect on S phase [8]: increased S phase not significantly; dose effect on cell proliferation (BrdU M1) [10]: dose-dependently increased M1; effect on cell viability ([11]; LN229, low-dose): slightly increased cell viability; effect on cell viability ([12]; GBM8401, low-dose): slightly increased cell viability
5.85 | 6.31 | COc1cc(/C=C/C(=O)CC(=O)/C=C/c2ccc(O)c(OC)c2)ccc1O [Curcumin] |  | suppressed cell proliferation | dose-dependently inhibited the migration |  | inhibited colony formation | inhibited colony formation | dose-dependently inhibited the migration | suppressed cell proliferation | IC50 ([2]; Homo sapiens, Astrocyte, 24 h): 22.2 µM; IC50 ([5]; Homo sapiens, SVGp12, 24 h): 4.19 µM
 |  | Demethoxycurcumin | 11.3 | promoted cell proliferation | had no effect on the migration | 30 | suppressed colony formation in LN229 cells only in high-dose manner | not in GBM8401 cells | had no effect on the migration | reduce | IC50 ([11]; LN229, MTS assay, 24 h treatment): 24.5 µM; IC50 ([12]; GBM8401, MTS assay, 24 h treatment): 17.7 µM
